Compound activity deposited in PubChem by several laboratories.
Hits are enriched below; roughly 3.9% of the tested compounds scored in any of these assays.
APP 5'UTR act: activates APP 5'UTR luciferase reporter; SH-SY5Y APP 5'UTR luciferase reporter, luminescence; zero percent = DMSO vehicle wells; activation, % at 2 µM; 1% of 190,000 active;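 active = activation above a set limit, based on mean plus 3 SD of controls, cut at about 140% in these data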
NF-kB neuron act: raises NF-kB expression in human neuronal cells | fold change at 12.5 µM | 1.6% of 190,000 active | NF-kB reporter expression; active compounds read high | AID 1239; in the data active = fold change above about 3.3
FLuc stim CS: affects firefly luciferase, flagging false hits in luciferase stimulation screens; P08659; ATPlite luciferase biochemical, luminescence, 10 min; 0 = ATP-free wells, 1 = DMSO control; activation factor at 10 µM; 200,000 tested, under 10 active; AID 1027;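 active = luciferase activation factor, scaled between plate controls, of at least 2 with compound at 10 µM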
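Assay system: Luciferase/luciferin detection reagent, cell-free biochemical luciferase assay / Also added: ATP substrate / Schedule: 10 min at ambient temperature / Measured by: luminescence measurement of luciferase light output / Benchmarks: low control with PBS replacing ATP, high control enzyme plus ATP without compound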
STAT1 act: activators of IFN-gamma induced STAT1 signaling; NIH 3T3 STAT1-luciferase reporter, luminescence; 100% = IFN-gamma alone, no compound; activation (% of control), % at 5.5 µM; 2.6% of 200,000 active;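 active = activation above the screen-wide mean activation plus 3 SD, cut at about 130% in these data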
FLuc inhib CS: Photinus pyralis luciferase inhibition counter-screen; ATPLite firefly luciferase biochemical luminescence, 10 min; AID 1006; P08659; inhibition, % at 10 µM; 1.5% of 200,000 active;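 active = inhibition above about 50% when tested at 10 µM, limit read from the data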
Rad51 HR inh: blocks human Rad51 in homologous recombination | 0.085% of 200,000 active | Q06609 | inhibition, % at 10 µM | hRad51 DNA strand exchange, fluorescence dequenching;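 active = inhibition above 40% at the single screening dose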
Target sequence (Q06609 whole entry, looked up): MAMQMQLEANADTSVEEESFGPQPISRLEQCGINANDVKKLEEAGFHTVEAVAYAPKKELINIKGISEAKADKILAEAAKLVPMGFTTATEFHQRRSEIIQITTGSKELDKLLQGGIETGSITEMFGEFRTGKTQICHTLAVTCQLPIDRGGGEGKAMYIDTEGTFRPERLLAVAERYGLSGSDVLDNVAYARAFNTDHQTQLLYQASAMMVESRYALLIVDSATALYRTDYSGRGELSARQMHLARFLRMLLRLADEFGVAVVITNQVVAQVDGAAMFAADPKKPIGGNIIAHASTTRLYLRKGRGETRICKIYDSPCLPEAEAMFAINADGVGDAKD
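material = hRad51 filaments on single-stranded DNA | timing = filaments 15 min 37 °C, then compound 30 min | signal = FRET fluorescence dequenching, excitation 485 nm, emission 520 nm | benchmarks = control wells and blank wells on each plate | evaluation = percent inhibition relative to plate controls and blanks | compound = 10 µM final, single point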
Numbers stand for hits; . = inactive; / = not tested or not shown.

SMILES	APP 5'UTR act	NF-kB neuron act	FLuc stim CS	STAT1 act	FLuc inhib CS	Rad51 HR inh
COCCn1c(C)cc(C2=NNC(=Nc3ccccc3F)SC2)c1C	.	.	.	.	82	.
Cc1cccc(-n2ncc3c(N4CCC5(CC4)OCCO5)ncnc32)c1	/	/	/	/	/	.
COc1ccc(Br)cc1CN(C)CC(=O)Nc1c(Cl)cccc1Cl	.	.	.	.	.	.
Cc1cc(NC(=O)NC(=O)c2ccc(F)cc2F)n[nH]1	.	.	.	149	53	.
CC(=O)c1c(C)[nH]c(C(=O)Nc2cccnc2)c1C	.	.	.	.	.	.
Oc1ccc(/C=C/c2cc(O)cc(O)c2)cc1	151	23	.	.	80	.
Cn1cc(CN(CCO)Cc2cccs2)c(-c2ccccc2F)n1	.	.	.	.	.	.
Cc1ccc(C(C)C)c(OCc2nn(CC(=O)c3ccc(OC(F)F)cc3)c3[n+]2CCCCC3)c1	.	.	.	.	.	.
CCc1nnc(NC(=O)c2c(OC)cccc2OC)s1	.	.	.	.	.	.
CCN1C(=O)[C@H]2[C@H]3[C@H](O)[C@H](O)C/C(=N\OC[C@@H](C)[C@H](OCc4ccccc4)C(C)C)[C@@H]3CC[C@H]2C1=O	.	.	.	.	.	/
COC(=O)C/C(O)=C(/N=Nc1cccc(C(F)(F)F)c1)C(=O)OC	.	.	.	.	.	.
CC(C)(C)CC(=O)O/N=C(\N)c1ccccn1	.	.	.	.	51	.
CC1(C)Cc2c(sc(NC(=O)c3ccccc3)c2C(=O)O)CO1	.	/	.	.	59	/
O=C(Nc1ccccc1)N1CCC(c2ccccc2)C1 (centres undefined)	.	.	.	138	.	.
O=c1c2ccccc2nc2n1C(CBr)CN2 (centres undefined)	/	/	/	/	/	.
N#C/C(=C\c1ccncc1)C(N)=O	.	.	.	.	.	.
COc1ccc(/C=N/NC(=O)c2ccoc2C)cc1OC	.	.	.	132.1	.	.
COc1cnn(-c2ccc(C)cc2)c(=O)c1Br	.	.	.	.	.	.
Clc1ncnc2c1oc1ccccc12	.	.	.	142	.	.
O=C(CC1CCC1)NC(c1ccccc1)c1ccccc1	.	.	.	.	.	.
Cn1cc(C(=O)CCl)c2ccccc21	.	.	.	.	.	.
COCCNC(=O)CN(C(=O)CCC(=O)Nc1nccs1)c1ccccc1OC	.	.	.	.	.	.
O=C1c2ccccc2NC(c2ccccc2Cl)N1N=C1CCCCCC1 (centres undefined)	.	.	.	139	.	.
CCCCN(C(=O)c1ccc(S(=O)(=O)N(C)C)cc1)c1nc2ccccc2s1	.	.	.	.	.	.
Cc1ccccc1-n1ccnc1SCC(=O)NCc1ccco1	.	.	.	.	.	.
SMILES	APP 5'UTR act	NF-kB neuron act	FLuc stim CS	STAT1 act	FLuc inhib CS	Rad51 HR inh
O=C(/C=C\Nc1ccccn1)c1ccccc1	156.7	3.5	.	.	88.7	.
CCC(=O)N/C(N)=N/c1nc(C)c2cc(OC)ccc2n1	.	.	.	134	.	.
CCOC(=O)c1cn[nH]c1NC(=S)Nc1ccc(OC)cc1	/	/	/	/	/	.
Cc1ccc(-c2nnc(-c3ccccc3)o2)cc1	.	7.87	.	.	66.8	.
Cc1ccc2sc(-c3ccc(NC(=O)CCN4C(=O)c5ccccc5C4=O)cc3)nc2c1	162	.	.	150	.	.
CC(=O)NCCN=C(C)c1sc2ccccc2c1O	.	.	.	.	.	/
C/C(N)=C(/C#N)C(=O)CSc1nnc(-c2ccc3c(c2)OCO3)o1	.	6.9	.	134	.	.
C/C(N)=C(/C#N)C(=O)CSc1nnc(-c2ccc(OC(F)F)cc2)o1	.	4.8	.	148	.	.
Cc1cccc(NC(=O)c2cnc3sccn3c2=O)c1C	.	.	.	135.7	.	.
CNC(=O)CSc1nc2[nH]ncc2c(=O)[nH]1	.	.	.	.	.	.
O=C(/C=C/c1ccc(Cl)cc1Cl)c1nc2ccccc2[nH]1	.	.	.	.	66.3	.
Cc1ccsc1C(=O)C1CCCN(Cc2cc(F)ccc2-n2cccn2)C1 (centres undefined)	.	.	.	.	.	.
N/C(=N\OC(=O)c1ccc(Br)cc1)c1ccccc1	.	9.7	.	150	95	.
CN(C)c1ccc(NC(=O)Nc2cccc(Cl)c2)cc1	180.7	7.22	.	135.3	.	.
COc1ccc(/C=C(\C#N)C(=O)OCC(=O)NC(C)c2ccccc2)cc1 (centres undefined)	.	.	.	.	.	.
COc1ccc(Nc2cccc(Cl)c2)c(C(=O)O)c1	.	3.6	.	.	.	.
Cc1ccc(COn2c(-c3ccc(Cl)cc3)nc3ccc([N+](=O)[O-])cc32)cc1	/	5.3	.	135	.	.
Nc1ncccc1OCc1ccc(Br)cc1	.	.	.	141.1	.	.
Cc1ccc(/C(C#N)=C\c2cn(C)c3ccccc23)cc1	.	.	.	.	.	62
Cc1cc(C)c(C(=O)CSc2nc3ccccc3c(=O)[nH]2)cc1C	.	.	.	.	.	.
O=C(Cc1cccs1)N/N=C/C(Br)=C/c1ccccc1	.	.	.	147.5	.	/
Cc1nnc(SCc2nc3ccccc3s2)n1N	.	.	.	134.2	.	.
COCCCN=C1NN=C(c2cc(C)n(-c3ccccc3)c2C)CS1	.	.	.	.	.	/
CCOc1ccc2nc(SCC(=O)N(C)C)[nH]c2c1	.	.	.	133	.	.
C=CCn1c(C)cc(C(=O)CSc2nc3ccccc3c(=O)[nH]2)c1C	.	.	.	134	.	.
SMILES	APP 5'UTR act	NF-kB neuron act	FLuc stim CS	STAT1 act	FLuc inhib CS	Rad51 HR inh
CS(=O)(=O)c1ccc2nc(NC(=O)C3CCCO3)sc2c1 (centres undefined)	.	.	.	.	.	.
O=C(NCCOc1ccccc1F)c1cc(F)c(F)cc1Cl	.	.	.	134	.	.
CCOC(=O)N1CCN(C(=O)CSCc2ccccc2)CC1	.	.	.	129.8	.	/
Clc1ccc(-n2nnc(-c3ncc[nH]3)n2)cc1Cl	/	/	/	/	/	.
Nn1c(SCc2ccccc2)nc2c(cnn2-c2ccccc2)c1=O	.	.	.	135	.	.
CCOc1ccc(NC(=O)CSc2ncc(-c3ccc(F)cc3)n2Cc2ccco2)cc1	/	/	/	/	/	.
CCCCOC(=O)Cn1c(-c2ccccc2)nc2ccccc2c1=O	.	.	.	.	.	.
Nc1c(C(=O)Nc2ccc(F)cc2)nnn1-c1cccc(C(F)(F)F)c1	.	.	.	.	.	.
Cc1cnc(NC(=O)c2cc3c(s2)CCCC3)s1	172.9	4.13	.	.	93.0	.
Cc1ccc(-c2nnn(CC(=O)N(c3ccccc3)C(C(=O)NCC3CCCO3)c3cccs3)n2)o1 (centres undefined)	.	.	.	.	.	.
O=C(CSc1cccc[n+]1[O-])CSc1cccc[n+]1[O-]	.	4.9	.	.	.	.
